# Screens: PubChem, several laboratories
# M1 ag – agonists of M1 muscarinic receptor; CHO-M1 cells, Fluo-4 calcium fluorescence, agonist mode; stronger effect = higher value; B-score at 10 µM; hit rate 3% among 64,000;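 active = fluorescence rise, raw or as B-score row- and column-corrected plate score, outside the 99.7% band of its plate's samples, either direction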
# Ecoli WT expand – growth inhibitors of E. coli BW25113 wild type. OD600 absorbance. growth inhibition, % at 100 µM. AID 710. hit rate 0.15% among 98,000;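 active = growth inhibition above about 50% at one test dose, limit read from the data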;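 note: growth measured after 20 h incubation at 37 °C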
# AP ELISA ortho – orthogonal test for alternative complement pathway inhibitors; hit rate 0.08% among 62,000; inhibition, % at 5 µM; Human serum alternative complement pathway, LPS-coated ELISA, C3 deposition; tested in compound mixtures;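 active = inhibition above 30% in each of the two pooled mixtures holding the compound, so the lower value exceeds 30%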
#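 Test system: human serum alternative complement pathway, C3 deposition on LPS-coated wells; also added: Plate-bound LPS; doses: 5 µM per compound in ten-compound mixtures; schedule: 1 h at 37 °C; detection: Anti-C3 ELISA, OD 450 nm; evaluation: percent inhibition of C3 deposition onto LPS; repeats: two pool placements per compound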
# WNV protease inh – inhibitors of West Nile virus NS2B-NS3 protease | hit rate 0.18% among 65,000 | AID 577 | P06935 | WNV NS2B-NS3 protease, fluorogenic substrate Ex360/Em465; stronger effect = lower value | z-score (no concentration beside the values); in the data active = z-score below about -3
# Target sequence (P06935 1371-1501 limits assumed): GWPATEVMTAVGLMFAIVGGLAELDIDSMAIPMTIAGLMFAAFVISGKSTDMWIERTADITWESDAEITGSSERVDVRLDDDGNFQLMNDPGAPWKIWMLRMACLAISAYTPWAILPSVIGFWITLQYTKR
# Target sequence (P06935 1502-1679 limits assumed): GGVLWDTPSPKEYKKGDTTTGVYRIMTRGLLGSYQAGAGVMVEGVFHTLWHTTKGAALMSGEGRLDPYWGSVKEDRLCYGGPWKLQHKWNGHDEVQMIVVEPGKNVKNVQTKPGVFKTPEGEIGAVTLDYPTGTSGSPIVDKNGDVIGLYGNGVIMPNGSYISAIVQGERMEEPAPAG
# tolC growth inh – E. coli tolC mutant growth inhibition. growth inhibition, % at 10 µM (by protocol). E. coli BW25113 tolC mutant growth, OD615. AID 573. hit rate 2.2% among 65,000;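 active = growth inhibition at or above a cutoff equal to the mean over every tested compound plus 3 SD, cut at about 60% in these data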;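 note: growth measured after 20 h incubation at 37 °C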
#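 Doses: one dose of 10 µM final / Material: E. coli BW25113 ΔtolC::kan, tolC deletion mutant strain / Buffer or medium: LB with kanamycin 50 µg/mL / Evaluation: percent growth inhibition / Detection: optical density read at 615 nm / Incubation: 37 °C, 20 h exposure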
# M1 antagonist – blocks the rat M1 muscarinic receptor response to acetylcholine; P08482; CHO-M1 cells, Fluo-4 calcium, ACh EC80 antagonist mode; stronger effect = lower value; B-score at 10 µM; hit rate 3.4% among 64,000;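 active = calcium fluorescence response, raw or row-and-column corrected B-score, differing from the plate sample mean either way at a set confidence level, mostly lower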
# M1 antag conf – M1 muscarinic receptor (rat) antagonism, confirmed | shares compounds with M1 antagonist | hit rate 43% among 1,700 | AID 677 | calcium response (max-min fluorescence) at 10 µM | CHO-M1 cells, Fluo-4 calcium, ACh EC80 antagonism; stronger effect = lower value;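 active = calcium response below the same-plate mean of wells given acetylcholine alone at its 80%-effect dose, minus 3 SD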
# mGluR4 antag – selectivity test for M1 antagonists: human mGluR4 receptor. CHO-mGluR4 calcium flux, Fluo-4 fluorescence, glutamate EC80; stronger effect = lower value. hit rate 0.9% among 1,700. shares compounds with M1 antagonist. fluorescence response (max-min) at 10 µM;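 active = fluorescence response below the plate's average for near-maximal glutamate wells, less 3 SD of those wells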;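 note: raw unnormalized fluorescence span taken in the window right after glutamate addition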
# Numbers stand for hits; . = inactive; / = no result given. An excerpt weighted towards active compounds, which were near 5.2% of everything screened.
SMILES,M1 ag,Ecoli WT expand,AP ELISA ortho,WNV protease inh,tolC growth inh,M1 antagonist,M1 antag conf,mGluR4 antag
CSc1nsc(SC)c1NC(=O)OCC1CCCO1 (stereo not given),/,.,.,.,.,/,/,/
CCN(CC)CCCn1c(C)cc2c(c1=O)C(c1cc(OC)c(OC)cc1OC)C(C#N)=C(N)O2 (stereo not given),.,.,.,.,.,-11,279,.
Cc1ccc(C(=O)Nc2cccc(C(=O)O)c2)cc1S(=O)(=O)N1CCOCC1,/,.,/,/,/,/,/,/
CNC(=O)C1CC(=O)N(c2ccc(C)cc2)C1 (stereo not given),.,.,.,.,.,.,/,/
O=C(O)c1ccccc1C(=O)NNc1ccc(F)cc1,/,.,/,/,/,/,/,/
CCOC(=O)N1CCC(NC(=O)c2sc3nc4n(c(=O)c3c2C)CCCC4)CC1,.,.,.,.,.,-2.61,.,.
Cn1cc(CN2CCN(c3ccccc3)CC2)c2ccccc21,.,.,.,.,.,-4.3,459,.
CCOC(=O)c1ccc(NC(=O)CSc2nccn2C)cc1,.,.,.,.,.,-3.3,.,.
CCOC(=O)C1CCCN(C(=O)Cc2ccc(OC)c(OC)c2)C1 (stereo not given),.,.,.,.,.,.,/,/
CCOc1ccc(N2CC(C(=O)Nc3ccc(S(=O)(=O)N4CCOCC4)cc3)CC2=O)cc1 (stereo not given),.,.,.,.,.,.,/,/
CCOC(=O)N1CCC(NCCNC(=O)c2ccccc2)CC1,/,.,.,.,.,/,/,/
CN(C(=O)c1cccc(C#N)c1)c1nnc(C2CCCO2)s1 (stereo not given),.,.,.,.,.,-4.5,.,.
COc1cc2[nH]c(=O)n(CCC(=O)N3CCN(c4cccc(C)c4C)CC3)c(=O)c2cc1OC,.,.,.,.,.,.,/,/
Cc1nnc(N(Cc2ccco2)C(=O)c2cccc(C#N)c2)s1,.,.,.,.,.,.,/,/
OC(COCc1ccco1)CN1CCN(C(c2ccccc2)c2ccccc2)CC1 (stereo not given),.,.,.,.,.,-17,123,.
COCCCNCCOc1cc(C(C)C)ccc1C,.,.,.,.,.,-2.3,.,.
COc1ccc(/C(CC2(O)C(=O)Nc3ccccc32)=N\O)cc1 (stereo not given),.,.,.,.,.,-2.52,.,.
COC(=O)C(NC(=O)c1ccc(Cl)cc1)(Nc1nc(C)cs1)C(F)(F)F (stereo not given),/,.,/,/,/,/,/,/
O=C(CCc1nc2ccccc2[nH]1)Nc1ccccc1,.,.,.,.,.,.,/,/
COc1cccc(C(=O)N(CN2CCCC2=O)c2cc(C)on2)c1,.,.,.,.,.,-3.4,.,.
O=C1c2ccccc2NC(c2c(Cl)cccc2Cl)N1Cc1ccccc1 (stereo not given),/,.,/,/,/,/,/,/
CCc1ccc(NC(=O)Nc2cccs2)cc1,.,.,.,.,.,-2.3,.,.
OC(COCc1ccc(Cl)cc1)CN1CCN(CC(O)COCc2ccc(Cl)cc2)CC1 (stereo not given),.,.,.,.,.,-1.89,444,.
CCc1sc(NC(=O)COC)nc1-c1ccccc1,.,.,.,.,.,-5.9,456,.
N=c1n(CCN2CCCCC2)c2ccccc2n1CC(O)c1cccc(Br)c1 (stereo not given),.,.,.,.,.,-4.1,.,.
CC(=O)C1=C(Nc2ccc(C)cc2)CC(C)(O)C(C(C)=O)C1c1ccco1 (stereo not given),.,.,.,.,.,-13,.,.
CCOC(=O)c1c(NC(=O)CSc2nnc(-c3cccnc3)n2Cc2ccco2)sc(C)c1C,.,.,.,.,.,.,/,/
CCOc1ccc(NC(=O)C2CC(=O)N(c3cc(C)cc(C)c3)C2)cc1 (stereo not given),.,.,.,.,.,-2.82,.,.
C=CCOc1ccc2ccccc2c1/C=N/O,/,.,/,/,/,/,/,/
CCCC(CCC)C(=O)Nc1c[nH]c(=O)[nH]c1=O,/,.,/,/,/,/,/,/
